# Reference: ChEMBL document CHEMBL2057097, “Synthesis and biological evaluation of rebeccamycin analogues modified at the imide moiety” (Bioorg Med Chem Lett, 2012)
# Key:
# A2780 [1] = test: Cytotoxicity against human A2780 cells after 72 hrs by sulforhodamine B assay; format: functional, cell-based; conditions: A2780, 72 h
# Method in brief: (§1)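 Cells seeded (A2780 2000, H460 1500, GLC-4 1500 per well), incubated 24 h at 37 °C, 5% CO₂. Compounds from DMSO diluted in saline, tested over 0.001 to 10 range. 24 h exposure, two PBS washes, then 72 h in drug-free medium. Viability by SRB; IC50 from survival-versus-concentration curve against untreated control.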
# NCI-H460 = test: Cytotoxicity against human NCI-H460 cells after 72 hrs by sulforhodamine B assay; format: functional, cell-based; conditions: NCI-H460, 72 h; method in brief: as §1
# [2] = Cytotoxicity against human GLC4 cells after 72 hrs by sulforhodamine B assay; format: functional, cell-based; conditions: GLC4, 72 h; method in brief: as §1
# A2780 [3] = test: Ratio of IC50 for edotecarin to compound IC50 for human A2780 cells after 72 hrs by sulforhodamine B assay; format: functional
# A2780 [4] = test: Antitumor activity against human A2780 cells xenografted in athymic harlan mouse assessed as tumor volume inhibition at 90 mg/kg, […] Q4D for 4 weeks; format: functional; conditions: A2780, 672 h
# Method in brief: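 Female athymic nude mice, 6–8 weeks old, five per group, implanted s.c. in right flank with A2780 cells (10 × 10⁶ cells/flank in 0.2 ml 0.9% NaCl). Treatment began at tumours approximately 50 mm³. Compound dissolved in sterile water, diluted in saline, given i.v. q4dx4 at 10 ml/kg. Calliper length/width; TV = width² × length/2. TVI versus controls at nadir of treated group; deaths recorded.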
# Mus musculus = test: Toxicity in athymic Harlan mouse xenografted with human A2780 cells assessed as mortality at 90 mg/kg, iv administered Q4D for 4 weeks; format: organism-based; parameters: dose 90 mg/kg, route intravenous; conditions: in vivo, 672 h
# Method in brief: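 Female athymic nude mice (6–8 weeks old, five per group) received 10 × 10⁶ A2780 cells s.c. in the right flank, suspended in 0.9% NaCl. Dosing began at tumours of about 50 mm³. The drug was dissolved in sterile water for injection, diluted in saline just before use, and given i.v. q4dx4 (twice weekly) at 10 ml/kg. Read-out was deaths out of total mice.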
SMILES,IC50 (A2780 [1]),IC50 (NCI-H460),IC50 [2],Ratio IC50 (A2780 [3]),inhibition in vivo at 90 mg/kg (A2780 [4]),Activity (Mus musculus)
O=C1c2c(c3c4ccc(O)cc4n([C@@H]4O[C@H](CO)[C@@H](O)[C@H](O)[C@H]4O)c3c3[nH]c4cc(O)ccc4c23)C(=O)N1NCC1COCO1 (some centres not stated),1.7 nM,> 1000 nM,0.8 nM,3,,
O=C1c2c(c3c4ccc(O)cc4n([C@@H]4O[C@H](CO)[C@@H](O)[C@H](O)[C@H]4O)c3c3[nH]c4cc(O)ccc4c23)C(=O)N1NC(CO)CO [EDOTECARIN],6.5 nM,193 nM,0.8 nM,,99.8%,Non-toxic
O=C1c2c(c3c4ccc(O)cc4n([C@@H]4O[C@H](CO)[C@@H](O)[C@H](O)[C@H]4O)c3c3[nH]c4cc(O)ccc4c23)C(=O)N1N1CCOCC1,54 nM,> 1000 nM,90 nM,,,
COCC(COC)NN1C(=O)c2c(c3c4ccc(O)cc4n([C@@H]4O[C@H](CO)[C@@H](O)[C@H](O)[C@H]4O)c3c3[nH]c4cc(O)ccc4c23)C1=O,12.7 nM,> 125 nM,3.8 nM,,,
CC[C@@]1(O)C(=O)OCc2c1cc1n(c2=O)Cc2cc3ccccc3nc2-1 [CAMPTOTHECIN],7 nM,5 nM,10 nM,,,
O=C1c2c(c3c4ccc(O)cc4n([C@@H]4O[C@H](CO)[C@@H](O)[C@H](O)[C@H]4O)c3c3[nH]c4cc(O)ccc4c23)C(=O)N1NC1COCOC1,0.7 nM,> 250 nM,0.7 nM,10,99.7%,Non-toxic
O=C1c2c(c3c4ccc(O)cc4n([C@@H]4O[C@H](CO)[C@@H](O)[C@H](O)[C@H]4O)c3c3[nH]c4cc(O)ccc4c23)C(=O)N1NC1C(O)CCCC1O (some centres not stated),90 nM,> 250 nM,101 nM,,,
